Usually inhibition stands for the relative decrease from the control value, in per cent.

The values that follow come from PubChem BioAssay.

Assay [1] can be described thus: inhibitors of TNFa-induced NFkB p65 translocation, primary screen, imaging, HUVEC, MLSMR starter and 10KST1 sets (AID 438;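 active means inhibition above 20% together with a positive visual image hit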;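 further: compound added about 3h40 before a 20 min TNFalpha stimulation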;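 on inhibition: signal is the nuclear over cytoplasmic p65 intensity ratio per well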). Conditions: HUVEC TNFa-induced p65 nuclear translocation; cell count: measured here: nuclei count (cytotoxicity indicator), at 2.08 µM; inhibition: at 2 µM, stronger effect = higher value, 0% TNFa-plus-vehicle, 100% no-TNFa wells.
The nature of assay [2]: inhibitors of E-selectin induction by TNFa, primary screen, imaging, HUVEC, immunofluorescence, MLSMR starter and 10KST1 sets (AID 487;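 active means visually confirmed hit in the image check and inhibition above 20%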;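 on inhibition: signal is fraction of cell area covered by stained E-selectin grains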;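 on nuclei count: 100% = median nuclei count of all wells on the same plate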). As to conditions: HUVEC TNFalpha-induced E-selectin immunofluorescence imaging, at 2 µM; inhibition: stronger effect = higher value; nuclei count: measured here: cell number, toxicity.
The nature of assay [3]: DUSP6 inhibitors restoring Erk phosphorylation by chemical complementation, primary imaging in DUSP6-transfected HeLa (AID 609;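 active means compounds giving at least 50% inhibition in the cell-based MKP-3 phosphatase rescue imaging test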;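 on inhibition: phospho-Erk level distribution per well compared with pooled transfected vehicle control wells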). Conditions: HeLa MKP-3 transfected, phospho-Erk imaging KS statistic, at 10 µM, cells stimulated with TPA for 15 min.
For assay [4], the target named is Dual specificity protein phosphatase 6 (Homo sapiens) (UniProt Q16828). Described as above. Conditions: HeLa MKP-3 transfected, phospho-Erk imaging KS statistic; at 10 µM; stronger effect = higher value; cells stimulated with TPA for 15 min.
Chain of Dual specificity protein phosphatase 6 (Homo sapiens) (Q16828 whole entry, looked up): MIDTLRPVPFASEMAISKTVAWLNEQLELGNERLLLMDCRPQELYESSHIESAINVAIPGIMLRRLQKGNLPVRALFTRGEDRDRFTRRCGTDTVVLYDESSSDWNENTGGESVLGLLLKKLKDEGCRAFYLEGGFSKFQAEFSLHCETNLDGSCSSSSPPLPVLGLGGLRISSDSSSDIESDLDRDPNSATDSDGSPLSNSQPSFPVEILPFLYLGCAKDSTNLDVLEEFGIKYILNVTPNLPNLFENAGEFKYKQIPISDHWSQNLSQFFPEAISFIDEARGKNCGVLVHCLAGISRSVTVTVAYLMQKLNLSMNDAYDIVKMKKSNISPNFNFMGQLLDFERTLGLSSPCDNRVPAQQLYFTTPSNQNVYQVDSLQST
The target of assay [5] is Voltage-gated potassium channel subunit beta-2 (Rattus norvegicus) (UniProt P62483). The assay can be described thus: KvBeta enzyme negative modulators, primary screen, biochemical, NADPH fluorescence (AID 622).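 Further: slope of raw intensity against log time taken from 70 to 1610 s.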 Conditions: recombinant KvBeta, 4-cyanobenzaldehyde reduction, at 10 µM, stronger effect = higher value.
Chain of Voltage-gated potassium channel subunit beta-2 (Rattus norvegicus) (P62483 whole entry, looked up): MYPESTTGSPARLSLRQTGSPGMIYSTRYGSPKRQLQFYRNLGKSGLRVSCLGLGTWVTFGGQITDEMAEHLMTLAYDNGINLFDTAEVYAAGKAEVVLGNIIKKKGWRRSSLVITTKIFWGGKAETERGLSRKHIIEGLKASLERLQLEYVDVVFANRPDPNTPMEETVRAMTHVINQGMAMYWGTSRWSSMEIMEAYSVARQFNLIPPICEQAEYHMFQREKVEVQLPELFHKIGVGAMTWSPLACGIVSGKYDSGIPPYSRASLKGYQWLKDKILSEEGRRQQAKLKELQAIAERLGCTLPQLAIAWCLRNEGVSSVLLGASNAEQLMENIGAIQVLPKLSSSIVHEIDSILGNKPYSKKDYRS
For assay [6] the target is unchanged. The assay can be described thus: KvBeta positive modulators, primary screen, biochemical, NADPH fluorescence (AID 623;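 active means NADPH fluorescence slope more negative than the mean of all samples by about 3 SD, 99.7% confidence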;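 further: fluorescence intensity change per second fitted from 20 to 320 s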). As to conditions: Recombinant KvBeta, NADPH fluorescence decrease slope, 10 min; at 10 µM; stronger effect = lower value.
Assay [7] concerns the target Muscarinic acetylcholine receptor M4 (Homo sapiens) (UniProt P08173). The assay can be described thus: compounds altering M4/GIRK thallium flux, either direction, primary screen, M4 allosteric agonist project, cell-based, HEK293 M4/GIRK, BTC-AM (AID 625;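 active means fluorescence slope after compound addition differing from the mean of all tested samples at 99.7% confidence, mostly higher but some lower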;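 further: thallium influx through GIRK channels coupled to M4 in HEK293 cells with BTC-AM dye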). As to conditions: at 10 µM, actives lie on both sides. In outline:
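Material: HEK293 cells with M4 receptor and GIRK channels; Times: cells overnight at 37 °C, BTC-AM loading 1 h, reads 2 min total; Technique: kinetic BTC-AM fluorescence sampled at 1 Hz, 10 s pre-addition baseline; Read-out basis: slope over 15–24 s of trace normalized to starting intensity; Controls: carbachol positive, DMSO negative.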

Assay [8] can be described thus: inhibitors of larval lipid processing in zebrafish, primary screen, whole organism, PED6 fluorescence, gall bladder and intestine (AID 686;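 active means a full or partial loss of lipid-probe fluorescence in the fish gall bladder, intestine or both, judged by eye; inactive means no fluorescence loss, or compound toxic to the fish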;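 further: larvae 5 to 7 days old with five fish per well; signal comes from phospholipase A2 cleavage of quenched PED6 carried via bile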). Conditions: Zebrafish larvae PED6 lipid processing, fluorescence scoring; screened at 20 µM (by protocol). In outline: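 Incubation: overnight exposure of larvae to compound plus PED6 / Test system: live zebrafish larvae aged 5-7 days, whole organism / Amount: 5 larvae per well / Read-out basis: visual per-well fluorescence inhibition score / Signal: visual fluorescence microscopy scoring of gall bladder, gut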

The nature of assay [9]: inhibitors of Chlamydomonas gravitaxis, primary screen, whole organism, Chlamydomonas reinhardtii, WT vs cilia-less mutant, absorbance, 96-well (AID 463189;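 active means inhibition at or above 50% relative to wild type and mutant plate controls; inactive means inhibition below 50%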;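 further: 0% = wild type cc124 cells in DMSO and 100% = ciliumless bld1 mutant cells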). Conditions: OD600 absorbance, 2 days, at 10 µM, stronger effect = higher value.
Where [10] appears, read: measured here: cell density z-score.
The mark [11] stands for this setting: measured here: nuclear c-Myc green intensity z-score.
[12] abbreviates: measured here: nuclear pErk red intensity z-score, stronger effect = higher value.

Activity calls are given as the source filed them.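 How the source made its calls, unless noted: active means fluorescence slope higher than the sample average by over 3 SD (cut at about -0.22 in these data, passing the limit was not always enough); inactive means the rest.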

Chain of Muscarinic acetylcholine receptor M4 (Homo sapiens) (P08173 whole entry, looked up): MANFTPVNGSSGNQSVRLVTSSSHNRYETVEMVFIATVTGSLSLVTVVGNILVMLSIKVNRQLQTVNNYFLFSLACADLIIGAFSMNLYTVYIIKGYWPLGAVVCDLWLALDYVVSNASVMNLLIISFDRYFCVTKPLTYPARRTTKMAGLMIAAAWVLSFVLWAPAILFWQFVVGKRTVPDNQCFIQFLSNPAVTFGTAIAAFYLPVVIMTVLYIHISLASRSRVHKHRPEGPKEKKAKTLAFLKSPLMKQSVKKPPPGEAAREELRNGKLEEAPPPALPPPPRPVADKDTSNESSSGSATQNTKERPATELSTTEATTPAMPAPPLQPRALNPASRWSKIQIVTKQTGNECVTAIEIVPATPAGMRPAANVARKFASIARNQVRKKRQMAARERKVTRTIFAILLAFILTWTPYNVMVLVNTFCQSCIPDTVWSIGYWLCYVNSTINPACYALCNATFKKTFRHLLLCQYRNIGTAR

Regarding `Cc1nnc(SCC(=O)N2CCOCC2)c2ccccc12`, the cell count in [1] worked out at 489. Besides, the inhibition in [1] is 7.8% (inactive); in assay [2] it was -38.5% (inactive); in [4], 1.63% (inactive); in [9] it was -5.11% (inactive). For the same compound, the nuclei count in assay [2] came to 135%. For the same compound, the z-score in assay [3] (setting [10]) was determined as 0.531; in assay [3] (setting [11]) it was 1.47; in assay [3] (setting [12]), 0.934. The fluorescence slope is -0.534 (inactive) in [5] and 0.00485 (inactive) in assay [7]. For the same compound, the NADPH fluorescence slope in assay [6] was -0.000118 (inactive). Moreover, the call in assay [8] was inactive.

As to `CCc1ccc(-c2cn3nc(C)c(C)nc3n2)cc1`, the cell count in [1] was determined as 539. For the same compound, the inhibition was -0.3% (inactive) in assay [1], 5.5% (inactive) in assay [2], 9.91% (inactive) in [4] and 23.7% (inactive) in assay [9]. In [2], the nuclei count turned out to be 143%. Besides, the z-score in assay [3] (setting [10]) is 0.256; in assay [3] (setting [11]) it was -1.56; in assay [3] (setting [12]) it was -0.591. The fluorescence slope is -0.0112 (inactive) in assay [5] and 0.00271 (inactive) in assay [7]. Further, in assay [6], the NADPH fluorescence slope is 2.5e-06 (inactive). The result in assay [8] was inactive.

Regarding `Cc1c(C)[n+](=O)c2c(n1[O-])CCC2`, in assay [1], the cell count came to 529. For the same compound, the inhibition is -2% (inactive) in assay [1], -51.7% (inactive) in assay [2], 13.9% (inactive) in assay [4] and 38.1% (inactive) in assay [9]. For the same compound, the nuclei count in assay [2] came to 103%. Also, the z-score was -0.661 in [3] (setting [10]), -0.154 in assay [3] (setting [11]) and 0.608 in assay [3] (setting [12]). In addition, the fluorescence slope in [5] was -0.343 (inactive); in assay [7] it was 0.00544 (inactive). Besides, the NADPH fluorescence slope in assay [6] was -2.3e-05 (inactive). Also, in [8], the call was inactive.

Consider `CCCc1nc(N2CCCC2)c(C#N)c2c1CCCC2`, for which the cell count in [1] amounted to 605. Moreover, the inhibition in [1] was -1.2% (inactive); in assay [2], -118% (inactive); in assay [4] it was -5.81% (inactive); in [9], 4.3% (inactive). The same compound showed a nuclei count in assay [2] of 141%. Further, the z-score in assay [3] (setting [10]) was -1.08; in assay [3] (setting [11]), 0.0644; in [3] (setting [12]) it was -0.444. In addition, the fluorescence slope is -0.448 (inactive) in assay [5] and 0.00554 (inactive) in assay [7]. In addition, the NADPH fluorescence slope in assay [6] was -9.6e-05 (inactive). Also, the compound was classed as inactive in assay [8].

Take `O=c1c2c3c(sc2nc2n1CCCS2)CCCC3`: the cell count in assay [1] amounted to 612. For the same compound, the inhibition in assay [1] was -6.1% (inactive); in assay [2] it was -125% (inactive); in [4], -7.67% (inactive); in [9], 73.3% (active). In [2], the nuclei count was determined as 162%. Also, the values for the z-score in [3] (setting [10]), in assay [3] (setting [11]) and in [3] (setting [12]) were -0.979, -0.423 and 0.7, respectively. Moreover, the fluorescence slope in [5] was -0.477 (inactive); in assay [7], 0.00442 (inactive). Moreover, the NADPH fluorescence slope in assay [6] is -9.8e-05 (inactive). Also, in assay [8], the outcome was inactive.

On to `Cn1c(N)c(C#N)c(C#N)c1-c1ccccc1`, for which the cell count in [1] came to 625. Further, the inhibition in [1] is -10.7% (inactive); in [2], -93.2% (inactive); in assay [4], -2.59% (inactive); in [9], 31.5% (inactive). This compound had a nuclei count in assay [2] of 183%. Further, the values for the z-score in assay [3] (setting [10]), in assay [3] (setting [11]) and in [3] (setting [12]) were -0.336, -0.891 and 0.762, respectively. Also, the figures for the fluorescence slope in assay [5] and in assay [7] were -0.339 (inactive) and 0.00399 (inactive), respectively. In assay [6], the NADPH fluorescence slope was -1.8e-05 (inactive). In assay [8], the call was inactive.

For the compound `CCCCSc1nc(O)c(C2OC(=O)c3c2ccc(OC)c3OC)c(=O)n1C` (centres undefined), the cell count in assay [1] was 559. Also, the inhibition in assay [1] was 1.9% (inactive); in assay [2] it was 57.7% (active); in assay [4], 9.91% (inactive); in assay [9] it was 32.4% (inactive). Also, the nuclei count in assay [2] amounted to 95.8%. Further, the values for the z-score in assay [3] (setting [10]), in assay [3] (setting [11]) and in assay [3] (setting [12]) were -2.21, -0.0853 and 0.751, respectively. Moreover, the values for the fluorescence slope in [5] and in assay [7] were -0.372 (inactive) and 0.00535 (inactive), respectively. Further, the NADPH fluorescence slope in [6] is -2.3e-05 (inactive). Further, the call in assay [8] was inactive.

Regarding `CCOc1ccc(NC(=O)c2nn(C)cc2Br)cc1`, the cell count in assay [1] is 647. Also, the inhibition is 2.4% (inactive) in [1], -41% (inactive) in assay [2], -4.27% (inactive) in assay [4] and 4.55% (inactive) in assay [9]. The compound further had a nuclei count in assay [2] of 157%. In addition, the values for the z-score in assay [3] (setting [10]), in [3] (setting [11]) and in [3] (setting [12]) were 0.327, 0.393 and -0.814, respectively. Also, the fluorescence slope was -0.489 (inactive) in [5] and 0.00579 (inactive) in assay [7]. Further, in [6], the NADPH fluorescence slope was -6.1e-05 (inactive). Further, in assay [8], the outcome was inactive.

Turning to `CN(C)c1ccc(C=Nc2cnn(C)c2C(N)=O)cc1`, the cell count in [1] amounted to 657. The inhibition is 5.6% (inactive) in [1], 2% (inactive) in [2], 9.91% (inactive) in [4] and 13.4% (inactive) in [9]. In addition, in assay [2], the nuclei count stood at 112%. Also, the z-score in assay [3] (setting [10]) is -0.322; in assay [3] (setting [11]), 0.511; in assay [3] (setting [12]), 0.593. For the same compound, the fluorescence slope in assay [5] was -0.548 (inactive); in [7], 0.00504 (inactive). Also, the NADPH fluorescence slope in assay [6] was -8.2e-05 (inactive). Further, the call in [8] was inactive.

Take `C=CCOc1ccc(/C(O)=C2/C(=O)C(=O)N(CCCN3CCOCC3)C2c2ccccc2)cc1` (centres undefined): the cell count in [1] was 400. Besides, the inhibition in assay [1] is -4.5% (inactive); in [2] it was -152% (inactive); in assay [4] it was 7.73% (inactive); in [9], 3.35% (inactive). Further, the nuclei count in [2] was 142%. Further, the z-score is 0.832 in assay [3] (setting [10]), -1.64 in assay [3] (setting [11]) and 0.377 in assay [3] (setting [12]). In addition, the fluorescence slope in [5] is -0.44 (inactive); in [7] it was 0.00439 (inactive). For the same compound, the NADPH fluorescence slope in [6] is -0.000122 (inactive). In assay [8], the outcome was inactive.

In the case of `Cn1c(=O)c2c(nc(NCc3ccco3)n2CCc2ccccc2)n(C)c1=O`, the cell count in assay [1] stood at 605. Also, the inhibition is 6% (inactive) in [1], -74.4% (inactive) in assay [2], 1.98% (inactive) in assay [4] and 33.1% (inactive) in [9]. Also, in assay [2], the nuclei count was determined as 121%. Further, the z-score was -0.322 in assay [3] (setting [10]), -0.952 in assay [3] (setting [11]) and 1.19 in assay [3] (setting [12]). Further, the fluorescence slope in assay [5] was -0.524 (inactive); in [7], 0.00721 (inactive). Also, the NADPH fluorescence slope in assay [6] is -6e-05 (inactive). In [8], the outcome was inactive.

As for `CC(=O)/C(C#N)=C1\NC(=O)C(Cc2ccccc2)S1` (centres undefined), the cell count in assay [1] came to 574. The inhibition in [1] was -16.2% (inactive); in assay [2] it was 5.4% (inactive); in [4] it was -8.59% (inactive); in assay [9], 3.86% (inactive). In assay [2], this compound registered a nuclei count of 183%. Besides, the z-score in [3] (setting [10]) is 0.151; in assay [3] (setting [11]), 0.495; in [3] (setting [12]), 0.071. For the same compound, the values for the fluorescence slope in [5] and in assay [7] were -0.425 (inactive) and 0.00604 (inactive), respectively. Moreover, in [6], the NADPH fluorescence slope was -6.1e-05 (inactive). Moreover, the call in assay [8] was inactive.

As to `COCCNc1oc(-c2ccc(F)cc2)nc1C#N`, in [1], the cell count turned out to be 631. The inhibition in [1] was -8.1% (inactive); in assay [2] it was -48.8% (inactive); in assay [4] it was 24% (inactive); in assay [9], -8.51% (inactive). Moreover, the nuclei count in [2] was found to be 162%. Besides, the figures for the z-score in [3] (setting [10]), in [3] (setting [11]) and in assay [3] (setting [12]) were 1.98, -0.407 and 1.1, respectively. For the same compound, the fluorescence slope was -0.446 (inactive) in [5] and 0.00617 (inactive) in assay [7]. In [6], the NADPH fluorescence slope is -6.5e-05 (inactive). In addition, in assay [8], the outcome was inactive.
